Results from PubChem BioAssay.
The source made the active and inactive calls.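 The calls were made as follows: active = active in primary screen and both duplicates, each dropping signal beyond three positive-control SD with fluorescence still positive; inactive = the rest.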

target: Short transient receptor potential channel 6 (Mus musculus) (UniProt Q61143); assay: TRPC6 blockade by TRPC4 inhibitor hits – cell-based, HEK293, membrane potential dye, duplicate, selectivity assay for TRPC4 inhibitor project, confirmation (AID 434948); settings: HEK293 TRPC6, membrane potential dye fluorescence, at 10 µM, stimulated with maximal-effect acetylcholine
Sequence (Q61143 whole entry, looked up): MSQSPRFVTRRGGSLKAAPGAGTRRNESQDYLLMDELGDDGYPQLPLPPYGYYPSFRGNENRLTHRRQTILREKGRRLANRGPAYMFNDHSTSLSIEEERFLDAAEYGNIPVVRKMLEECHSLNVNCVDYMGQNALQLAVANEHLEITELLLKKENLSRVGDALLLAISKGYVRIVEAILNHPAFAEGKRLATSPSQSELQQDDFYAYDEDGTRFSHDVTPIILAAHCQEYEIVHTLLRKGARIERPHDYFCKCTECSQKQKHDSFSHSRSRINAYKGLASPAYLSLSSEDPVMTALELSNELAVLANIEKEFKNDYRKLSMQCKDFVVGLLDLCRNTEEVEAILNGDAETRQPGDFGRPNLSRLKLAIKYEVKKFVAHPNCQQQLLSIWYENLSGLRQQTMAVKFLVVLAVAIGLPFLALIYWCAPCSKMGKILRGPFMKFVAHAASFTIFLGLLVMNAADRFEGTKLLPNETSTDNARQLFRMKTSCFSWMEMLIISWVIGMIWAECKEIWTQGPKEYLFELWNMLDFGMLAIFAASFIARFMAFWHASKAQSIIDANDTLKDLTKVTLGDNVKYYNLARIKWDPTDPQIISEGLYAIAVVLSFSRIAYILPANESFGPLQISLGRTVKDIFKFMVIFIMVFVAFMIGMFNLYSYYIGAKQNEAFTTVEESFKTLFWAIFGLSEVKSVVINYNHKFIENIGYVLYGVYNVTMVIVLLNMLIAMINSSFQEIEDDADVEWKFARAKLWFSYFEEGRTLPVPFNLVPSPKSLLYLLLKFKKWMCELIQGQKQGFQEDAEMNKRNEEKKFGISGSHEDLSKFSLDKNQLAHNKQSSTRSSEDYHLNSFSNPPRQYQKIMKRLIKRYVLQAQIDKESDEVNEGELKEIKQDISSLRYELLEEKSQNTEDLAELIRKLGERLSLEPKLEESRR
In short: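 System: TRPC6-expressing HEK293 cells. Timing: dye 45 min RT, compound 110 s, agonist read 110 s. Measured by: kinetic fluorescence of membrane potential dye with 5 s baseline.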

outcome, inactive:
Cc1cc(-c2ccc(C)c(S(=O)(=O)NCCCN(Cc3ccccc3)C(C)C)c2)on1, CCc1nc(NCCc2ccccn2)c2nnn(Cc3ccccc3F)c2n1, Cc1sc2ncnc(NCC(C)(C)N3CCOCC3)c2c1C, Cc1ccc(N2CCN(c3ccc(NCc4nc5ccccc5n4C)cc3)CC2)cc1, COc1ccc(C(CNC(=O)CN2C(=O)NC3(CCCC3)C2=O)N(C)C)cc1 (stereo not given), Cc1cccc(NC(=S)NCC(c2cccnc2)N(C)C)c1C (stereo not given), Cc1ccccc1OCC(=O)NNC(=S)NC(=O)c1ccco1, Cc1ccc(Sc2cc(C(=O)NCCN(C)C)c3ccccc3n2)cc1, O=C(O)c1ccc(-c2ccc(/C=c3/sc4nc5ccccc5n4c3=O)o2)cc1Cl, Cc1ccccc1C(=O)NNC(=S)NC(=O)c1ccccc1, CN(C)C(CNC(=O)c1ccc2ccccc2n1)c1ccccc1 (stereo not given), Cc1cc(NC(=O)CN2CCc3ccccc3C2)nc2c1c(=O)oc1ccccc12, Cn1c(CN2CCN(c3cccc(Cl)c3)CC2)nc2ccccc21, CN(C)C(CNC(=O)c1cnc(Cl)c(Cl)c1)c1ccccc1 (stereo not given), Cc1ccc(Cl)cc1NC(=O)CNCC(c1ccccc1)N(C)C (stereo not given), CN(C)CCCN(C(=O)c1ccc(S(=O)(=O)N2CCOCC2)cc1)c1nc2ccc(F)cc2s1, CN(C)CCN(C(=O)c1cccc2ccccc12)c1nc2cc3c(cc2s1)OCO3, Cc1ccc2c(C)c(C(=O)N(Cc3cccs3)C3CCS(=O)(=O)C3)oc2c1 (stereo not given), CCN1CCN(c2c(Cl)cccc2NC(=O)c2ccc3nsnc3c2)CC1, O=C(C1CCCN(Cc2ccncc2)C1)N1CCc2ccccc2C1 (stereo not given), CCN(c1ccccc1)S(=O)(=O)c1ccc(C(=O)N(CCCN(C)C)c2nc3cc4c(cc3s2)OCO4)cc1, CC1CCCN(CCCNC(=O)c2ccc3c(c2)N(Cc2ccccc2F)C(=O)c2ccccc2S3(=O)=O)C1 (stereo not given), O=C(Nc1nnc(-c2ccccc2Cl)o1)c1nc2ccccc2s1, COc1ccc(C(=O)NC(=S)NNC(=O)CCc2ccccc2)cc1, Cc1cc(-c2nn(-c3ccccc3F)cc2CNCCc2cnc[nH]2)c(C)s1, Cc1ccc(C(=O)NC(=S)NNC(=O)c2ccccc2)cc1, Cc1csc2c(N3CCN(C(=O)NC(C)(C)C)CC3)ncnc12, COC(=O)[C@@]1(Cc2ccc(F)cc2)[C@H]2c3cc(C(=O)N(C)C)n(CCc4ccccn4)c3C[C@H]2CN1C(=O)c1ccccc1, CN(CCc1ccccn1)C(=O)CC1C(=O)NCCN1Cc1ccccc1C(F)(F)F (stereo not given), COc1cc(/C=C/C(=O)c2ccc3c(c2)OCO3)cc(Cl)c1O, CCn1c(N2CCN(C(=O)Nc3ccc(F)cc3)CC2)nc2ccccc21, O=S(=O)(c1ccccc1)c1nnn2c1nc(NC1CCN(Cc3ccccc3)CC1)c1cc(Cl)ccc12, CCOC(=O)c1oc2ccc(OC)cc2c1NC(=O)CN1CCN(C)CC1, C=CCn1c(CCNC(=O)C(C)(C)C)nc2ccccc21, CCOC(=O)C1(CCOc2ccccc2)CCN(Cc2ccc3c(c2)OCCO3)CC1, Cc1cc(C)n(-c2nc(SCCN(C)C)c3c4c(sc3n2)CCCC4)n1, COc1cc(OC)cc(C(=O)NC2CCCN(Cc3ccc(Cl)cc3)C2)c1 (stereo not given), CN(C)C(CNC(=O)CCc1c[nH]c2ccccc12)c1ccccc1 (stereo not given), CCCCN(CC)CCCNC(=O)Cn1nc(Cc2ccncc2)c2ccccc2c1=O, COC(=O)C1=C(C)N(Cc2ccccc2)C(=NCCc2ccccn2)N[C@H]1c1cccc(F)c1
